pIC50: −log10 of the molar value. Activity calls are given as the source filed them. The calls are words filed in the database; no cut-off is given here.

As a reminder, the GI50 is the concentration that inhibits growth by half. The pIC50 is −log10 of the IC50, conventionally taken in molar units. Lower therefore signals a large IC50.

One experiment is filed under the species Ovis aries. Put plainly: (§1) Inhibition of dynamin 1 GTPase activity in sheep brain peripheral membrane by microplate spectrophotometry. Format: cell membranes. An outline of the steps: (§2)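 Sheep brain dynamin I, affinity-purified on GST-Amph2-SH3, used at 20 nM. Sample preincubated 12 min at 37 °C with 0.3 mM GTP in Tris pH 7.5 buffer containing Mg2+, Tween 80 and protease inhibitors. Enzyme then added; 30 min at 37 °C with shaking; phosphatidylserine liposome stimulation. Stopped with EDTA; malachite green phosphate readout at 650 nm against phosphate standard curve.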

In a further experiment the test system is HT-29. Briefly: Cytotoxicity against human HT-29 cells after 72 hrs by MTT assay. It counts as functional. The note with it: HT-29, 72 h. Put shortly:
(§3)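 ATCC lines grown in DMEM with 10% FBS, glutamine, antibiotics, 37 °C, 5% CO2; 2000–3000 cells/well plated, compound added 24 h later during log growth. Eight concentrations, 0.25–50 μM (from 20 mM DMSO stock), 72 h exposure; MTT absorbance at 540 nm. GI50 = concentration giving 50% growth inhibition versus untreated cells; duplicate wells, two separate experiments.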
For orientation: Formazan colour is commonly taken as a measure of viable cells.

In a further experiment the test system is MCF7. Put plainly: Cytotoxicity against human MCF7 cells after 72 hrs by MTT assay. It counts as functional. The note with it: MCF7, 72 h. An outline of the steps:
as §3

In the next experiment the test system is A2780. Briefly: Cytotoxicity against human A2780 cells after 72 hrs by MTT assay. Format: functional. Particulars: A2780, 72 h. Put shortly: as §3
The test system of a further experiment is DU-145. Briefly: Cytotoxicity against human DU145 cells after 72 hrs by MTT assay. It counts as functional. Particulars: DU-145, 72 h. An outline of the steps: as §3
Experiment [1] is described as follows: as §1. It counts as cell membranes, Ovis aries. An outline of the steps: as §2

`CC(C)C(C)/C=C/C(C)C1C(O)CC2C3CCC4CC(O)CCC4(C)C3CC(O)C21C` (stereo not given): the outcome in the experiment filed under Ovis aries was inactive. Moreover, the GI50 in the experiment on HT-29 was 7 µM; in the experiment with MCF7, 17 µM; in the experiment on A2780, 10 µM; in the experiment on DU-145, 27 µM.
`CC(C)CCCC(C)C1C(O)CC2C3CCC4CC(O)CCC4(C)C3CC(O)C21C` (stereo not given): the result in the experiment filed under Ovis aries was inactive. Moreover, the GI50 in the experiment on HT-29 is 5 µM; in the experiment on MCF7, 5.5 µM; in the experiment on A2780 it was 5.4 µM; with DU-145, 6.7 µM.
In the same order, the values of `C=C(CCC(C)C1C(O)CC2C3CCC4CC(O)CCC4(C)C3CC(O)C21C)C(C)C` (stereo not given) are “inactive”, 18 µM, 18 µM, 19 µM and 27 µM.
The molecule `C=C(C)C(CC)CCC(C)C1C(O)CC2C3CCC4CC(O)CCC4(C)C3CC(O)C21C` (stereo not given) gave a pIC50 in experiment [1] of less than 3.52. Also, the GI50 in the experiment with HT-29 amounted to 7.1 µM; in the experiment on MCF7 it was 10 µM; in the experiment on A2780, 11 µM; in the experiment on DU-145, 13 µM.

For the origin of these results see ChEMBL document CHEMBL1151817, “Steroids from an Australian sponge Psammoclema sp” (J Nat Prod, 2009).
